Reference: PubChem BioAssay
Activity calls are given as the source filed them.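 Rule for the calls, unless noted: active = visual image review flags a hit and inhibition of aggregation exceeds 20%; inconclusive = visual hit but inhibition at or below 20%; inactive = no hit on visual image review.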

Experiments:
[1] = inhibitors of TNFa-induced NFkB p65 translocation, primary screen, imaging, HUVEC, MLSMR starter and 10KST1 sets (AID 438;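 active = inhibition above 20% together with a positive visual image hit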;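 note: compound added about 3h40 before a 20 min TNFalpha stimulation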;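 for inhibition: signal is the nuclear over cytoplasmic p65 intensity ratio per well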); conditions: HUVEC TNFa-induced p65 nuclear translocation; cell count: measured here: nuclei count (cytotoxicity indicator), at 2.08 µM; inhibition: at 2 µM, stronger effect = higher value, 0% TNFa-plus-vehicle, 100% no-TNFa wells
[2] = inhibitors of mutant huntingtin aggregation, primary screen, imaging, exon1htt(103Q)mCFP cells, high-content imaging (AID 483); conditions: exon1htt(103Q)mCFP cell line, aggregate imaging, at 2 µM; inhibition of aggregation: stronger effect = higher value; nuclei count: measured here: cell count, toxicity;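 note: compound exposure lasted 3 days before fixation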;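 for nuclei count: percent of the per-plate median nuclei count of sample wells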
[3] = inhibitors of E-selectin induction by TNFa, primary screen, imaging, HUVEC, immunofluorescence, MLSMR starter and 10KST1 sets (AID 487;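 active = visually confirmed hit in the image check and inhibition above 20%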;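 for inhibition: signal is fraction of cell area covered by stained E-selectin grains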;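 for nuclei count: 100% = median nuclei count of all wells on the same plate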); conditions: HUVEC TNFalpha-induced E-selectin immunofluorescence imaging, at 2 µM; inhibition: stronger effect = higher value; nuclei count: measured here: cell number, toxicity
[4] = molecular target: Voltage-gated potassium channel subunit beta-2 (Rattus norvegicus) (UniProt P62483); experiment: KvBeta enzyme negative modulators, primary screen, biochemical, NADPH fluorescence (AID 622;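 active = fluorescence slope higher than the sample average by over 3 SD, cut at about -0.22 in these data, passing the limit was not always enough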;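 note: slope of raw intensity against log time taken from 70 to 1610 s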); conditions: recombinant KvBeta, 4-cyanobenzaldehyde reduction, at 10 µM, stronger effect = higher value
[5] = molecular target: Voltage-gated potassium channel subunit beta-2 (Rattus norvegicus) (UniProt P62483); experiment: KvBeta positive modulators, primary screen, biochemical, NADPH fluorescence (AID 623;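 active = NADPH fluorescence slope more negative than the mean of all samples by about 3 SD, 99.7% confidence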;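 note: fluorescence intensity change per second fitted from 20 to 320 s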); conditions: Recombinant KvBeta, NADPH fluorescence decrease slope, 10 min; at 10 µM; stronger effect = lower value
[6] = molecular target: Muscarinic acetylcholine receptor M4 (Homo sapiens) (UniProt P08173); experiment: compounds altering M4/GIRK thallium flux, either direction, primary screen, M4 allosteric agonist project, cell-based, HEK293 M4/GIRK, BTC-AM (AID 625;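 active = fluorescence slope after compound addition differing from the mean of all tested samples at 99.7% confidence, mostly higher but some lower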;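 note: thallium influx through GIRK channels coupled to M4 in HEK293 cells with BTC-AM dye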); conditions: at 10 µM, actives lie on both sides
Procedure, shortened: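 Assay system: HEK293 cells with M4 receptor and GIRK channels / Controls: carbachol and DMSO controls / Schedule: 1 h dye loading, 2 min kinetic read / Technique: kinetic fluorescence with BTC-AM dye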

[7] = inhibitors of Sendai virus-induced IRF3 signaling, primary screen, TLR/RLR signaling modifier project, cell-based, Sendai virus stimulus, luciferase, 10K MLSCN set (AID 602276;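 active = inhibition at or above 50% at 10 µM; inactive = inhibition below 50%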;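 note: firefly luciferase from ISG56 promoter only with Renilla not read in this screen; 0% = Sendai virus plus DMSO and 100% = medium plus DMSO without virus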); conditions: HEK293 RL24 IRF3 luciferase reporter, at 10 µM, stronger effect = higher value
[8] = inhibitors of poly I:C-induced TLR3 signaling, primary screen, cell-based, poly I:C stimulus, luciferase, 10K MLSCN set (AID 602277;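 active = inhibition of the reporter signal at or above 50%; inactive = inhibition below 50%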); conditions: HEK293-TLR3 RL24 IRF3 luciferase reporter, at 10 µM, stronger effect = higher value

Chain of Voltage-gated potassium channel subunit beta-2 (Rattus norvegicus) (P62483 whole entry, looked up): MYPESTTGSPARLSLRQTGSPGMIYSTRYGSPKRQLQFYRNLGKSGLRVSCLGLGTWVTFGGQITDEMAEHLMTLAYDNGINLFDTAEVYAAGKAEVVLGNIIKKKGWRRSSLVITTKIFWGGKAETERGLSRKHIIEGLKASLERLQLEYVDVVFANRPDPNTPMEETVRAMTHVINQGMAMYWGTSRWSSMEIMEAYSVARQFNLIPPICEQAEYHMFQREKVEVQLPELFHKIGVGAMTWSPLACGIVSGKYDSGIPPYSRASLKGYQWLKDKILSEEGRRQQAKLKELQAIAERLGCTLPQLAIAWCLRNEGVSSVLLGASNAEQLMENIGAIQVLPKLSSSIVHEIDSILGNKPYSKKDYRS
Chain of Muscarinic acetylcholine receptor M4 (Homo sapiens) (P08173 whole entry, looked up): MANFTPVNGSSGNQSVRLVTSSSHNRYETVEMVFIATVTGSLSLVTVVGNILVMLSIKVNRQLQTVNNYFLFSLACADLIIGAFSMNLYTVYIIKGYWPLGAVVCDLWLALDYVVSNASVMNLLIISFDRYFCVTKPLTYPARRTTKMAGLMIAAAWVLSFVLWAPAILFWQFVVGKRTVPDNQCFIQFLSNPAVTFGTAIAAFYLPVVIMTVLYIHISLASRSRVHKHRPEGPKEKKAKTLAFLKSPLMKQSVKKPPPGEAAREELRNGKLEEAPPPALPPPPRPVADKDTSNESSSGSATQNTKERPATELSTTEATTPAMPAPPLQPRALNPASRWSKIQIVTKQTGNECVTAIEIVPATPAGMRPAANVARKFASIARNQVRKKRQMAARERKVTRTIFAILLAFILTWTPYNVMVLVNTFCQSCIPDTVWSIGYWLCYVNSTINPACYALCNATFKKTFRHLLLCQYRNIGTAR

| SMILES | cell count [1] | inhibition [1] | inhibition of aggregation [2] | nuclei count [2] [%] | inhibition [3] | nuclei count [3] [%] | fluorescence slope [4] | NADPH fluorescence slope [5] | fluorescence slope [6] | inhibition [7] | inhibition [8] |
| --- | --- | --- | --- | --- | --- | --- | --- | --- | --- | --- | --- |
| CCn1nccc1C(=O)Nc1nccs1 | 392 | -0.5% (inactive) | -32.5% (inactive) | 108 | -45.2% (inactive) | 103 | -0.456 (inactive) | -4.4e-05 (inactive) | 0.00538 (inactive) | 16.4% (inactive) | 9.69% (inactive) |
| CCNS(=O)(=O)c1c(C)cc(N2CCCC2=O)cc1C | 498 | -8% (inactive) | 4.4% (inactive) | 88.1 | 27.7% (inactive) | 89 | -0.438 (inactive) | 9.1e-05 (inactive) | 0.00655 (inactive) | -1.95% (inactive) | 0.215% (inactive) |
| CCCOc1ccc(C2C(C(=O)c3ccc(C)o3)=C(O)C(=O)N2Cc2cccnc2)cc1 (centres undefined) | 755 | -2.8% (inactive) | -9.2% (inactive) | 105 | 35.3% (inactive) | 107 | -0.495 (inactive) | 9.3e-06 (inactive) | 0.00434 (inactive) | 9.82% (inactive) | 3.74% (inactive) |
| Cc1cccc(NC(=O)CN(C)S(=O)(=O)c2ccccc2)n1 | 536 | -17.1% (inactive) | 2.2% (inactive) | 123 | -24.3% (inactive) | 116 | -0.44 (inactive) | -7.5e-05 (inactive) | 0.00526 (inactive) | 15% (inactive) | 15.7% (inactive) |
| Cc1cc(Cl)c(S(=O)(=O)N2CCN(c3ccc(F)cc3)CC2)cc1OCC(N)=O | 373 | -9% (inactive) | 0.5% (inactive) | 97.1 | -37.6% (inactive) | 96.1 | -0.587 (inactive) | -9.2e-05 (inactive) | 0.0038 (inactive) | 19.6% (inactive) | 9.49% (inactive) |
| COc1cccc(-c2nc(-c3ccc(NC(=O)Cc4ccccc4OC)cc3)no2)c1 | 429 | -1.8% (inactive) | -12.3% (inactive) | 95.4 | -68.2% (inactive) | 116 | -0.561 (inactive) | -1.4e-06 (inactive) | 0.0119 (active) | 13% (inactive) | -45.2% (inactive) |
| COc1ccc(-c2cc3nc4n(c(=O)c3s2)CCC4)cc1 | 433 | 3% (inactive) | 4.8% (inactive) | 88.6 | -96.4% (inactive) | 139 | -0.467 (inactive) | -3.4e-05 (inactive) | 0.0055 (inactive) | 12.2% (inactive) | -34.7% (inactive) |
| COc1ccc2c(c1)CCc1c(C(=O)NCc3cccnc3)noc1-2 | 358 | 5.4% (inactive) | -6.5% (inactive) | 103 | -85.6% (inactive) | 89.1 | -0.462 (inactive) | -0.000203 (inactive) | 0.00462 (inactive) | -37.2% (inactive) | -67.9% (inactive) |
| COc1ccccc1N1CCN(C(=O)C2CC=CCC2C(=O)O)CC1 (centres undefined) | 444 | -1.8% (inactive) | -7.5% (inactive) | 87.8 | 24.2% (inactive) | 44.5 | -0.454 (inactive) | -1.2e-05 (inactive) | 0.00504 (inactive) | 18.1% (inactive) | 16.3% (inactive) |
| CC(=O)Nc1ccc2nc(-c3cccnc3)[nH]c2c1 | 435 | -3.2% (inactive) | -1.8% (inactive) | 106 | -9.3% (inactive) | 116 | -0.571 (inactive) | 1.8e-05 (inactive) | 0.00606 (inactive) | -7.23% (inactive) | -16.4% (inactive) |
| Cc1ccc2cc(C#N)c(N3CCCC3)nc2c1C | 360 | 4.8% (inactive) | 10% (inactive) | 111 | -49.6% (inactive) | 110 | -0.195 (inactive) | -2.2e-05 (inactive) | 0.00646 (inactive) | 13.3% (inactive) | -29.1% (inactive) |
| O=C(COC(=O)c1ccc(Br)o1)Nc1ccc(S(=O)(=O)N2CCCC2)cc1 | 619 | -3.6% (inactive) | -10.1% (inactive) | 117 | -150% (inactive) | 130 | -0.208 (inactive) | -2e-05 (inactive) | 0.00525 (inactive) | 12.4% (inactive) | 11.3% (inactive) |
| Nc1nc2sc3c(c2c(=O)s1)CCCC3 | 194 | 0.2% (inactive) | -15.1% (inactive) | 55.3 | 18.8% (inactive) | 90.7 | -0.525 (inactive) | -0.0002 (inactive) | 0.00365 (inactive) | -10.3% (inactive) | -23.7% (inactive) |
| CCCSc1nc2c(c(=O)[nH]c(=O)n2C)n1CCc1ccccc1 | 413 | 11.9% (inactive) | 0.6% (inactive) | 107 | -76.3% (inactive) | 110 | -0.507 (inactive) | -3.4e-05 (inactive) | 0.00465 (inactive) | 17.9% (inactive) | 4.39% (inactive) |
| CCC(=O)N1CCNC(=O)C1CC(=O)Nc1ccc(C)c(Cl)c1 (centres undefined) | 258 | 3.7% (inactive) | -13.9% (inactive) | 102 | -40.7% (inactive) | 88.8 | -0.56 (inactive) | 1.7e-05 (inactive) | 0.00516 (inactive) | -5.01% (inactive) | -2.47% (inactive) |
| CCc1cc2c(=O)c(-c3ccc4c(c3)OCCO4)coc2cc1OC(=O)c1ccco1 | 637 | -5.2% (inactive) | 4.7% (inactive) | 92.8 | -184% (inactive) | 105 | -0.554 (inactive) | -4.2e-05 (inactive) | 0.00495 (inactive) | -45.7% (inactive) | -122% (inactive) |
| CCn1c(C(=O)OC)cc2c1ccn2-c1ccc(F)cc1 | 648 | -2.6% (inactive) | 25% (inactive) | 99.6 | -86.1% (inactive) | 105 | -0.61 (inactive) | -2e-05 (inactive) | 0.00586 (inactive) | -52.7% (inactive) | -96.4% (inactive) |
| COc1ccc(C(=O)Nc2ccc(S(=O)(=O)Nc3nccnc3OC)cc2)cc1OC | 459 | 8.1% (inactive) | 4.1% (inactive) | 101 | -126% (inactive) | 123 | -0.601 (inactive) | 6.9e-06 (inactive) | 0.0057 (inactive) | 21.5% (inactive) | 34.3% (inactive) |
| COCCNC(=O)c1cc2c(-c3ccccc3F)nn(C)c2s1 | 401 | -5.4% (inactive) | -28.5% (inactive) | 96.8 | -12.9% (inactive) | 120 | -0.523 (inactive) | -3.7e-06 (inactive) | 0.00439 (inactive) | 12.1% (inactive) | -0.79% (inactive) |
